Measured values: ChEMBL document CHEMBL3351523 (Bioorg Med Chem, 2014)

Legend:
[1] = Cytotoxicity against mock-infected human MT4 cells after 96 hrs by MTT assay; type: cell-based
Summary of the method: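 Exponentially growing MT-4 cells were seeded at 1 × 10^5 cells/mL in RPMI-1640 with 10% FBS and held at 37 °C, 5% CO2 with serial compound dilutions. Viability was read by MTT after 96 h. CC50 from linear regression against untreated controls.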

[2] = tested on: Human immunodeficiency virus 1; assay: Antiviral activity against HIV1 infected in human MT4 cells assessed as inhibition of virus-induced cytopathogenicity after 4 days by MTT assay; type: functional, organism-based; conditions: Human immunodeficiency virus 1, MT4, 96 h
Summary of the method: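 MT-4 cells (1 × 10^4/well in RPMI) were infected acutely with HIV-1 IIIB, 100 CCID50 (m.o.i. 0.01), with serial dilutions from 100 µM, 1:5. After 4 days at 37 °C, protection from virus-induced cytopathogenicity was read by MTT. EC50 came from linear regression against untreated controls.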

[3] = Cytotoxicity against mock-infected MDBK cells after 48 to 96 hrs by MTT assay; type: cell-based, Bos taurus; conditions: cattle
Summary of the method: (§1)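 Mock-infected MDBK (6 × 10^5 cells/mL; MEM-E, 10% horse serum, 1 mM pyruvate) or BHK (1 × 10^6 cells/mL; MEM-E, 10% FBS) cells were incubated at 37 °C, 5% CO2 with serial dilutions from 100 µM, 1:5. Viability by MTT after 48–96 h. CC50 from linear regression against untreated controls.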

[4] = tested on: Bovine viral diarrhea virus 1; assay: Antiviral activity against Bovine viral diarrhea virus infected in MDBK cells assessed as inhibition of virus-induced cytopathogenicity after 3 to 4 days by MTT assay; type: functional, organism-based; conditions: Bovine viral diarrhea virus isolates and strains
[5] = Cytotoxicity against mock-infected BHK21 cells after 48 to 96 hrs by MTT assay; type: functional; conditions: Mesocricetus auratus, BHK-21; summary of the method: as §1
Yellow fever virus = assay: Antiviral activity against Yellow fever virus infected in BHK21 cells assessed as inhibition of virus-induced cytopathogenicity after 3 to 4 days by MTT assay; type: functional, organism-based; conditions: BHK-21
Reovirus sp. = assay: Antiviral activity against Reovirus type-1 infected in BHK21 cells assessed as inhibition of virus-induced cytopathogenicity after 3 to 4 days by MTT assay; type: functional, organism-based; conditions: BHK-21
[6] = Cytotoxicity against mock-infected african green monkey Vero 76 cells after 48 to 96 hrs by MTT assay; type: cell-based; conditions: chlorocebus sabaeus, mock-infected Vero 76 cells
Coxsackievirus B5 = assay: Antiviral activity against Coxsackievirus B5 infected in african green monkey Vero 76 cells assessed as reduction in plaque number after 3 days by plaque reduction assay; type: functional, organism-based; conditions: Enterovirus B, 72 h
Poliovirus 1 = assay: Antiviral activity against Poliovirus type 1 Sabin strain infected in african green monkey Vero 76 cells assessed as reduction in plaque number after 2 days by plaque reduction assay; type: functional, organism-based; conditions: Enterovirus C, 48 h
[7] = tested on: Respiratory syncytial virus; assay: Antiviral activity against Respiratory syncytial virus infected in african green monkey Vero 76 cells assessed as reduction in plaque number after 5 days by plaque reduction assay; type: functional, organism-based; conditions: human respiratory syncytial virus, 120 h
[8] = tested on: Vesicular stomatitis virus; assay: Antiviral activity against Vesicular stomatitis virus infected in african green monkey Vero 76 cells assessed as reduction in plaque number after 2 days by plaque reduction assay; type: functional, organism-based; conditions: 48 h
Vaccinia virus = assay: Antiviral activity against Vaccinia Virus infected in african green monkey Vero 76 cells assessed as reduction in plaque number after 3 days by plaque reduction assay; type: functional, organism-based; conditions: Orthopoxvirus vaccinia, 72 h
Human alphaherpesvirus 1 = assay: Antiviral activity against HSV1 infected in african green monkey Vero 76 cells assessed as reduction in plaque number after 3 days by plaque reduction assay; type: functional, organism-based; conditions: Human alphaherpesvirus 1, Vero, 72 h
[9] = Selectivity index, ratio of CC50 for african green monkey Vero 76 cells to EC50 for Coxsackievirus B5; type: toxicity, cell-based; conditions: read-out: Ratio CC50/EC50
Summary of the method: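 Mock-infected Vero-76 cells were tested in parallel on the same 24-well plates as the plaque assays (seeding 4 × 10^5 cells/mL, D-MEM with FBS), with serial compound dilutions at 37 °C, 5% CO2. Viability was read after 48–96 h by crystal violet staining. CC50 by linear regression; selectivity index = Vero-76 CC50/EC50 for CVB-5 or RSV.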

SMILES | CC50 at 96 h [1] [µM] | EC50 [2] [µM] | CC50 [3] [µM] | EC50 [4] [µM] | CC50 [5] [µM] | EC50 (Yellow fever virus) [µM] | EC50 (Reovirus sp.) [µM] | CC50 [6] [µM] | EC50 (Coxsackievirus B5) [µM] | EC50 (Poliovirus 1) [µM] | EC50 [7] [µM] | EC50 [8] [µM] | EC50 (Vaccinia virus) [µM] | EC50 (Human alphaherpesvirus 1) [µM] | selectivity ratio [9]
COCCn1c(Cc2ccc(Cl)c(Cl)c2)nc2cc(C(F)(F)F)ccc21 | > 100 | > 100 | > 100 | > 100 | > 100 | > 100 | > 100 | > 100 | 12 | > 100 | > 100 | > 100 | > 100 | > 100 | > 8.33
Clc1ccc(Cc2nc3cc(Cl)c(Cl)cc3n2C[C@@H]2CCCN3CCCC[C@H]23)cc1 | 17 | > 100 | > 100 | > 100 | 30 | > 100 | > 100 | > 100 | 28 | > 100 | > 100 | > 100 | > 100 | > 100 | > 3.57
COc1ccc(-c2nc3cc(C(F)(F)F)ccc3n2C[C@H]2CCCN3CCCC[C@H]23)cc1 | 42 | > 100 | 57 | > 100 | 30 | > 100 | > 100 | > 100 | 54 | > 100 | > 100 | > 100 | > 100 | > 100 | > 1.85
c1ccc(-n2c(C[C@@H]3CCCN4CCCC[C@H]34)nc3ccccc32)cc1 | 33 | > 100 | > 100 | 89 | 30 | > 100 | > 100 | > 100 | 49 | > 100 | > 100 | > 100 | > 100 | > 100 | > 2.04
COc1ccc(Cc2nc3cc(C(F)(F)F)ccc3[nH]2)cc1 | 69 | > 100 | 56 | > 100 | 60 | > 100 | > 100 | 92 | 20 | > 100 | > 100 | > 100 | > 100 | > 100 | 4.6
c1ccc(-c2nc3ccccc3n2[C@H]2CCCN3CCCC[C@H]23)cc1 | > 100 | > 100 | > 100 | > 100 | > 100 | > 100 | > 100 | ≥ 100 | 80 | > 100 | > 100 | 68 | > 100 | > 100 | > 1.25
Cc1nc2cc(C(F)(F)F)ccc2n1C[C@@H]1CCCN2CCCC[C@H]12 | > 100 | > 100 | > 100 | > 100 | > 100 | 27 | > 100 | > 100 | 47 | > 100 | > 100 | > 100 | 23 | > 100 | > 2.13
c1ccc2[nH]c(SC[C@@H]3CCCN4CCCC[C@H]34)nc2c1 | > 100 | > 100 | > 100 | > 100 | > 100 | > 100 | > 100 | > 100 | 48 | > 100 | > 100 | > 100 | > 100 | > 100 | > 2.08
CCN(CC)CCCn1c(Cc2ccc(Cl)c(Cl)c2)nc2cc(C(F)(F)F)ccc21 | 40 | > 100 | 26 | > 100 | > 100 | > 100 | > 100 | > 100 | 17 | 63 | > 100 | > 100 | > 100 | > 100 | > 5.88
FC(F)(F)c1ccc2c(c1)nc(-c1ccc(Cl)cc1)n2C[C@@H]1CCCN2CCCC[C@H]12 | 24 | > 100 | 40 | > 100 | 75 | > 100 | > 100 | 24 | 14 | > 100 | > 100 | > 100 | > 100 | > 100 | 1.71
FC(F)(F)c1ccc2c(c1)nc(CC1CCCC1)n2C[C@@H]1CCCN2CCCC[C@H]12 | 11 | > 100 | 35 | > 100 | 32 | > 100 | > 100 | > 100 | 11 | > 100 | > 100 | > 100 | > 100 | > 100 | > 9.09
Oc1ccc(-c2nc3cc(C(F)(F)F)ccc3n2C[C@@H]2CCCN3CCCC[C@H]23)cc1 | 21 | > 100 | 48 | > 100 | 60 | > 100 | 32 | 78 | 26 | > 100 | > 100 | > 100 | > 100 | > 100 | 3
C[C@@]1(O)[C@H](O)[C@@H](CO)O[C@H]1n1cnc2c(=O)[nH]c(N)nc21 [2'-B-METHYL-GUANOSINE] | > 100 |  | > 100 |  | 90 | > 100 | 2.4 | > 100 | 20 | > 100 | > 100 | > 100 | > 100 | > 100 | > 5
Fc1cccc(F)c1-c1nc2cc(C(F)(F)F)ccc2n1C[C@@H]1CCCN2CCCC[C@H]12 | 57 | > 100 | 36 | > 100 | 18 | > 100 | > 100 | ≥ 100 | > 100 | 60 | > 100 | > 100 | > 100 | > 100 | 
CC(CC(=O)O)n1c(-c2ccccc2)nc2ccccc21 (stereo not given) | > 100 | > 100 | > 100 | > 100 | > 100 | > 100 | > 100 | > 100 | > 100 | > 100 | > 100 | > 100 | > 100 | > 100 | 
COc1ccc(-c2nc3cc(C(F)(F)F)ccc3n2C[C@@H]2CCCN3CCCC[C@H]23)cc1 | 25 | > 100 | > 100 | > 100 | 65 | > 100 | 27 | 75 | > 100 | > 100 | > 100 | > 100 | > 100 | > 100 | 
